This is an account of results in ChEMBL document CHEMBL1926520, “13,13-Dimethyl-des-C,D analogues of (20S)-1α,25-dihydroxy-2-methylene-19-norvitamin D₃ (2MD): total synthesis, docking to the VDR, and biological evaluation” (Bioorg Med Chem, 2011).

For test [1], the system named is Rattus norvegicus. Briefly: Calcium mobilization in vitamin-D deficient weanling rat bone assessed as increase in serum calcium level at 97 ug/kg, ip administered daily for 7 consecutive days measured 24 hrs after last dose relative to vehicle treated control. The test is classed as functional. In a few lines:
(§1)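 Vitamin D-deficient rats were kept on a low-calcium diet and in the final week dosed ip once daily for 7 consecutive days in 0.1 ml propylene glycol/ethanol (95:5). Controls received vehicle only. Serum Ca (mg/dL) was measured 24 h after the last dose and reported as the increase over vehicle-treated rats, average ± SEM, with 5–6 rats per group.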
For orientation: Calcium flux is commonly read through the fluorescence of an indicator in the cells.

Test [2] concerns Rattus norvegicus. As to the kind of experiment: Calcium mobilization in vitamin-D deficient weanling rat bone assessed as increase in serum calcium level at 6.5 ug/kg, ip administered daily for 7 consecutive days measured 24 hrs after last dose relative to vehicle treated control. It is filed as functional. In a few lines: as §1
Test [3] concerns Rattus norvegicus. Briefly: Calcium mobilization in vitamin-D deficient weanling rat bone assessed as increase in serum calcium level at 19 ug/kg, ip administered daily for 7 consecutive days measured 24 hrs after last dose relative to vehicle treated control. The test is classed as functional. In a few lines: as §1
Test [4] has as its target T1, Vitamin D3 receptor (Rattus norvegicus, UniProt P13053).
T1 sequence (P13053 whole entry): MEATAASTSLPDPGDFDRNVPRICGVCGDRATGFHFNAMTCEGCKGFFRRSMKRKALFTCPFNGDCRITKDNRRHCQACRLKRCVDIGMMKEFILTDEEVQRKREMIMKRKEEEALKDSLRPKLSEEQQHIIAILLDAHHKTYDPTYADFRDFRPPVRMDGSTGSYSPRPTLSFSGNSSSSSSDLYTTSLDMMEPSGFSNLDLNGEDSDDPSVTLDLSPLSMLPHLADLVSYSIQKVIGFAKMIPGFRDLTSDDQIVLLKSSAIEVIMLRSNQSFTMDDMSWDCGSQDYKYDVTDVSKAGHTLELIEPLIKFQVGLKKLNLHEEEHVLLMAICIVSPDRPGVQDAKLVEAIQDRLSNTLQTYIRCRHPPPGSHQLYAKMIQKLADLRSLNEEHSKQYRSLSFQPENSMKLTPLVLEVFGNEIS
As to the kind of experiment: Agonist activity at rat VDR in ROS 17/2.8 cells transfected with Cyp24a1 reporter plasmid assessed as increase in Cyp24a1 transcription after 16 hrs by luciferase reporter gene assay. It is filed as functional, cell-based. Summed up: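 ROS 17/2.8 osteosarcoma (bone) cells stably carrying a Cyp24a1 promoter–luciferase reporter were given a range of doses. Cells were harvested 16 h after dosing and luciferase was read on a luminometer. Duplicates were run on two–three separate occasions.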

Test [5] relates to Rattus norvegicus. As to the kind of experiment: Calcium mobilization in vitamin-D deficient weanling rat bone assessed as increase in serum calcium level at 2.1 ug/kg, ip administered daily for 7 consecutive days measured 24 hrs after last dose relative to vehicle treated control. The test is classed as functional. In a few lines:
as §1

The target of test [6] is T1, Vitamin D3 receptor. Briefly: Displacement of [3H]-1alpha,25(OH)2D3 from recombinant rat VDR by scintillation counting. In a few lines: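 It was incubated overnight on ice with 1 nM final [3H]-1α,25(OH)2D3 plus unlabeled ligand in ethanol (<10% final). Bound ligand was collected on hydroxylapatite, washed and counted by scintillation. […] Duplicates were run on two–three occasions.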
(Loss of bound radioactivity is the signal in a displacement assay; it reports binding, not function.)

In test [7] the test system is Rattus norvegicus. Briefly: Calcium transport in vitamin-D deficient weanling rat intestine assessed as intestinal calcium level at 2.1 ug/kg, ip administered daily for 7 consecutive days measured 24 hrs after last dose. It is filed as functional. In a few lines: (§2)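 Vitamin D-deficient rats were kept on a low-calcium diet and dosed ip daily for 7 consecutive days in the last week, in 0.1 ml propylene glycol/ethanol (95:5), with vehicle-only controls. Measurements were taken 24 h after the final dose. Intestinal calcium transport was expressed as the rise in serosal/mucosal (S/M) ratio over vehicle, average ± SEM, with 5–6 rats per group.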

The subject of test [8] is Rattus norvegicus. Briefly: Calcium transport in vitamin-D deficient weanling rat intestine assessed as intestinal calcium level at 6.5 ug/kg, ip administered daily for 7 consecutive days measured 24 hrs after last dose. It is filed as functional. Summed up:
as §2

Test [9] relates to HL-60. Briefly: Induction of human HL60 cell differentiation after 4 days by nitro blue tetrazolium reduction assay relative to 1alpha,25(OH)2D3. It is filed as functional. Summed up: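 HL-60 cells were grown in RPMI-1640 with 10% FBS at 37 °C and 5% CO2, plated at 1.2×10^5 cells/plate, and treated in duplicate 18 h later (ethanol <0.2% final). After 4 days, NBT reduction was scored by counting formazan-positive cells among 200. […] The experiment was repeated 2–3 times.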

The subject of test [10] is Rattus norvegicus. As to the kind of experiment: Calcium transport in vitamin-D deficient weanling rat intestine assessed as intestinal calcium level at 97 ug/kg, ip administered daily for 7 consecutive days measured 24 hrs after last dose. It is filed as functional. Summed up: as §2
The subject of test [11] is Rattus norvegicus. Briefly: Calcium transport in vitamin-D deficient weanling rat intestine assessed as intestinal calcium level at 19 ug/kg, ip administered daily for 7 consecutive days measured 24 hrs after last dose. It is filed as functional. In a few lines: as §2
The test system of test [12] is HL-60. Briefly: Induction of human HL60 cell differentiation after 4 days by nitro blue tetrazolium reduction assay. It is filed as functional, cell-based. The settings on record: HL-60, 96 h.
Test [13] relates to Rattus norvegicus. Briefly: Calcium mobilization in vitamin-D deficient weanling rat bone assessed as increase in serum calcium level at 5.7 ug/kg, ip administered daily for 7 consecutive days measured 24 hrs after last dose relative to vehicle treated control. The test is classed as functional. In a few lines:
as §1

For test [14], the system named is Rattus norvegicus. Briefly: Calcium mobilization in vitamin-D deficient weanling rat bone assessed as increase in serum calcium level at 22.8 ug/kg, ip administered daily for 7 consecutive days measured 24 hrs after last dose relative to vehicle treated control. The test is classed as functional. In a few lines:
as §1

The test system of test [15] is Rattus norvegicus. As to the kind of experiment: Calcium mobilization in vitamin-D deficient weanling rat bone assessed as increase in serum calcium level at 1.9 ug/kg, ip administered daily for 7 consecutive days measured 24 hrs after last dose relative to vehicle treated control. It is filed as functional. Summed up: as §1
The test system of test [16] is Rattus norvegicus. As to the kind of experiment: Calcium transport in vitamin-D deficient weanling rat intestine assessed as intestinal calcium level at 0.7 ug/kg, ip administered daily for 7 consecutive days measured 24 hrs after last dose. It is filed as functional. Summed up: as §2
Test [17] deals with Rattus norvegicus. Briefly: Calcium mobilization in vitamin-D deficient weanling rat bone assessed as increase in serum calcium level at 0.7 ug/kg, ip administered daily for 7 consecutive days measured 24 hrs after last dose relative to vehicle treated control. The test is classed as functional. In a few lines:
as §1

In test [18] the test system is Rattus norvegicus. As to the kind of experiment: Calcium mobilization in vitamin-D deficient weanling rat bone assessed as increase in serum calcium level at 0.2 ug/kg, ip administered daily for 7 consecutive days measured 24 hrs after last dose relative to vehicle treated control. The test is classed as functional. In a few lines:
as §1

Test [19] deals with Rattus norvegicus. Briefly: Calcium transport in vitamin-D deficient weanling rat intestine assessed as intestinal calcium level at 0.2 ug/kg, ip administered daily for 7 consecutive days measured 24 hrs after last dose. The test is classed as functional. In a few lines: as §2

The structures appear in SMILES notation.

For the compound `C=C1[C@H](O)CC(=C/C=C/CC(C)(C)C[C@@H](C)CCCC(C)(C)O)C[C@H]1O`, the Activity was determined as 0.3 mg/dL in the test with Rattus norvegicus [1]; 0.6 mg/dL with Rattus norvegicus [2]; 0.4 mg/dL with Rattus norvegicus [3]; 0.2 mg/dL with Rattus norvegicus [5]; 0 mg/dL in the test with Rattus norvegicus [7]; 0.4 mg/dL in the test on Rattus norvegicus [8]. The Activity was 2.6 mg/dL with Rattus norvegicus [10] and 1 mg/dL in the test with Rattus norvegicus [11]. Also, the EC50 (commonly the concentration needed to bring the measured effect to its halfway point) is 2 nM at Vitamin D3 receptor [4] and 6 nM in the test with HL-60 [12]. In addition, at Vitamin D3 receptor [6], the inhibitory constant (Ki) (as a rule, the equilibrium dissociation constant of an inhibitor or competing ligand from its target) stood at 2 nM. The “Ratio EC50” value with HL-60 [9] is given as 2.
On to `C=C1[C@H](O)CC(=C/C=C\CC(C)(C)C[C@@H](C)CCCC(C)(C)O)C[C@H]1O`, for which the Activity was 0.2 mg/dL in the test on Rattus norvegicus [2] and 0.1 mg/dL in the test with Rattus norvegicus [8]. Also, on Vitamin D3 receptor [4], the EC50 was 30 nM. In addition, the Ki at Vitamin D3 receptor [6] came to 10 nM.
As for `C=C1[C@H](O)CC(=C/C=C/CCC[C@@H](C)CCCC(C)(C)O)C[C@H]1O`, the Activity in the test with Rattus norvegicus [13] is 0.1 mg/dL; in the test with Rattus norvegicus [14] it was 0.2 mg/dL; with Rattus norvegicus [15], -0.2 mg/dL. Besides, the “Ratio EC50” value in the test on HL-60 [9] stood at 100.
For the compound `C=C1/C(=C\C=C2/CCC[C@]3(C)[C@@H]([C@H](C)CCCC(C)(C)O)CC[C@@H]23)C[C@@H](O)C[C@@H]1O` [CALCITRIOL], the Activity in the test on Rattus norvegicus [16] amounted to 2.8 mg/dL; in the test with Rattus norvegicus [17] it was 1.3 mg/dL; in the test on Rattus norvegicus [3] it was 3.9 mg/dL; in the test on Rattus norvegicus [18], 0.5 mg/dL; in the test on Rattus norvegicus [5] it was 1.9 mg/dL; in the test on Rattus norvegicus [7], 4.2 mg/dL. The values for the Activity in the test on Rattus norvegicus [11] and in the test on Rattus norvegicus [19] were 5.9 mg/dL and 4.2 mg/dL, respectively.
